Data on 24 compounds can be found in ChEMBL document CHEMBL3769396 (J Med Chem, 2016).

One assay concerns the target T1, Histone deacetylase 8 (Homo sapiens, UniProt Q9BY41).
T1 sequence (Q9BY41 whole entry): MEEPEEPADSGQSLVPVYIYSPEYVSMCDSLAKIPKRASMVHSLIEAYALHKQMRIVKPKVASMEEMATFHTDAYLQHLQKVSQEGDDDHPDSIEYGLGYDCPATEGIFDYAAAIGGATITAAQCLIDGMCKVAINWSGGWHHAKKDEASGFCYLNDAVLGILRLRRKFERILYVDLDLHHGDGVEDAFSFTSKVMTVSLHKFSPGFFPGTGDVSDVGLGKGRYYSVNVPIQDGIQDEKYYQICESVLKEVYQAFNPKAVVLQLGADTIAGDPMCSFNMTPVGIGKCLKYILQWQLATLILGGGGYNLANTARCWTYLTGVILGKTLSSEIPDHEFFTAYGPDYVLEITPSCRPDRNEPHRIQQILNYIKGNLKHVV
Kind of assay: Inhibition of human HDAC8 using Z-L-Lys([…]-trifluoroacetyl)-AMC as substrate after 90 mins by fluorescence analysis.

Assay [1] has as its target T2, Histone deacetylase 1 (Homo sapiens, UniProt Q13547). Description: Inhibition of human HDAC1 using (Z-(Ac)Lys-AMC) as substrate after 90 mins by fluorescence analysis.
Assay [2] has as its target T3, Protein deacetylase HDAC6 (Homo sapiens, UniProt Q9UBN7).
T3 sequence (Q9UBN7 whole entry): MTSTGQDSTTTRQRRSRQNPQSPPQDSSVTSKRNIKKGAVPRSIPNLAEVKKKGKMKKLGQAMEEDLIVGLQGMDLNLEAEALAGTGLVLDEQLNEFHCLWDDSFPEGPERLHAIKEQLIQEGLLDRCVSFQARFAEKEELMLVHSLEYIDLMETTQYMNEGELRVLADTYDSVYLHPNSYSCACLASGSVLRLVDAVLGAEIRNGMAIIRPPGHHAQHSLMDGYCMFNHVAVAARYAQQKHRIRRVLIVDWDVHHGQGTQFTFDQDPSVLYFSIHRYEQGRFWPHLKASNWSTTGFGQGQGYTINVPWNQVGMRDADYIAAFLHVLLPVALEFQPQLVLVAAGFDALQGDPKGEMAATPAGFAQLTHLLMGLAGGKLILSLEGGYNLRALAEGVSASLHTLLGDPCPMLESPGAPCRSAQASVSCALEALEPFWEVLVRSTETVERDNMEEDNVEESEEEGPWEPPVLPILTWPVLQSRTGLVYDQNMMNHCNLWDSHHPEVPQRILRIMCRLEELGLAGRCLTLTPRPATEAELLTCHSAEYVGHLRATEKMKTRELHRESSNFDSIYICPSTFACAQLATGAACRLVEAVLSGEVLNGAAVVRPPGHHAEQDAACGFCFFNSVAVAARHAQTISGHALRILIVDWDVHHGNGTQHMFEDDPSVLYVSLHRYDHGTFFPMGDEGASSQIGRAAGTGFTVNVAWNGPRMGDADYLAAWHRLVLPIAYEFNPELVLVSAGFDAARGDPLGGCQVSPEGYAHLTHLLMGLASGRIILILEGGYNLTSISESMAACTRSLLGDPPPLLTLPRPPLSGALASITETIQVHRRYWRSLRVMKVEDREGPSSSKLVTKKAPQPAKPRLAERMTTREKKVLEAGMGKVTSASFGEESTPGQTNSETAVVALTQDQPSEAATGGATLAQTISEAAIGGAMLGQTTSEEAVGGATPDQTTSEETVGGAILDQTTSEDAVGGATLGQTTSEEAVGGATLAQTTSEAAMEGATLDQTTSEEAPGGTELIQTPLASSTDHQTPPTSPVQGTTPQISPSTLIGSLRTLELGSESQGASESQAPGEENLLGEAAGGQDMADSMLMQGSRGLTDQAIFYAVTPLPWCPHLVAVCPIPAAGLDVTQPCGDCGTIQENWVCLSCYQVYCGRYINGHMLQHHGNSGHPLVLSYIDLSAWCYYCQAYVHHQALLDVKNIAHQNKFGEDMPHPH
Kind of assay: Inhibition of human HDAC6 using (Z-(Ac)Lys-AMC) as substrate after 90 mins by fluorescence analysis.

Assay [3] in a line: Cytotoxicity against human HL60 cells after 72 hrs by cell titre 96 aqueous cell proliferation assay. The assay is classed as functional, HL-60. The essentials: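 HL60 cells, 5000/well in RPMI with 10% FBS, 2 mM L-glutamine and penicillin/streptomycin, treated with a range of concentrations (0.05% DMSO control) for 72 h. MTS/PMS (20:1) was then added and A490 read after 2-4 h, with the cell-free background subtracted. GI50 is the concentration giving 50% viable cells; triplicates, mean of at least two experiments.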

For a further assay, the species on record is Homo sapiens. Description: Selectivity ratio of IC50 for class1 HDAC (unknown origin) to IC50 for HDAC6 (unknown origin). The essentials:
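Ratio of IC50 HDAC1 (or HDAC8) to IC50 HDAC6. Human recombinant HDAC1/6 were run in Tris-HCl pH 8.0 with NaCl, KCl, MgCl2 and BSA, using ZMAL substrate. HDAC8 was run in KH2PO4/Tris pH 7.5 with Z-L-Lys(ε-trifluoroacetyl)-AMC. All: 90 min at 37 °C, then TSA/trypsin stop for 30 min, fluorescence ex 390/em 460 nm. IC50 is the mean of at least two experiments.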

Assay [4] deals with T4, Histone deacetylase 8 (Homo sapiens) (UniProt Q9BY41).
T4 sequence (whole entry): T1 sequence (Q9BY41 whole entry)
Kind of assay: Inhibition of human HDAC8 at 100 uM using Z-L-Lys([…]-trifluoroacetyl)-AMC as substrate after 90 mins by fluorescence analysis.

The target in assay [5] is T2, Histone deacetylase 1. Kind of assay: Inhibition of human HDAC1 at 10 uM using (Z-(Ac)Lys-AMC) as substrate after 90 mins by fluorescence analysis.

pIC50: −log10 of the molar value.

T2 sequence (Q13547 whole entry): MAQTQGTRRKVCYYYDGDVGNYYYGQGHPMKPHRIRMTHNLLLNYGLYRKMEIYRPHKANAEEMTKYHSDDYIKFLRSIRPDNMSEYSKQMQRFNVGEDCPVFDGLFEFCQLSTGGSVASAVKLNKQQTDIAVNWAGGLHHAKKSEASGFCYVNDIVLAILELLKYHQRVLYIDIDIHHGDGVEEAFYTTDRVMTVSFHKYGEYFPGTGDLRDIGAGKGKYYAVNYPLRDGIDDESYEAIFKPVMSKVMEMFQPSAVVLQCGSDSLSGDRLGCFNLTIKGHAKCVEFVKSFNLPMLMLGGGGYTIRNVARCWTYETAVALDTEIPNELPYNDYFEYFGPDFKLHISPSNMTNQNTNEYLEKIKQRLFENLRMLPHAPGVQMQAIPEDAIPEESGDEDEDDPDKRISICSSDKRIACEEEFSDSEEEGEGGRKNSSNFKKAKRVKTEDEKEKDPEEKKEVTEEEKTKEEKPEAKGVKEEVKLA

The pIC50 is the negative decadic logarithm of the IC50, by convention in mol/L. A low value points to a large IC50. On to `O=C(NO)c1coc(C(c2ccccc2)c2ccccc2)n1`, for which the pIC50 is 5.57 on Histone deacetylase 8, 4.03 against Histone deacetylase 1 [1] and 5.03 in assay [2].

A word on the GI50: it is the concentration giving 50% growth inhibition. High values mean less potent growth inhibition, low ones more potent growth inhibition. Consider `O=C(NO)c1csc(-c2ccc(Br)cc2)n1`, for which the pIC50 against Histone deacetylase 8 was 4.44; on Histone deacetylase 1 [1], 4.76; in assay [2], 5.97. Further, the GI50 in assay [3] (Homo sapiens, HL-60, 72 h) came out at 11.1 µM.

Turning to `O=C(NO)c1coc(-c2ccc(F)cc2)n1`, the values for the pIC50 (against Histone deacetylase 8; against Histone deacetylase 1 [1]; in assay [2]) were 4.36, 4.62 and 6.96, respectively. Further, the GI50 in assay [3] (Homo sapiens, HL-60, 72 h) was found to be 30.1 µM.

In the case of `O=C(CCCCCCNC(=O)c1cnc(N(c2ccccc2)c2ccccc2)nc1)NO`, the Ratio IC50 in the assay listed under Homo sapiens turned out to be 10.

As for `O=C(NO)c1coc(-c2cccs2)n1`, the pIC50 at Histone deacetylase 8 is 5.09; against Histone deacetylase 1 [1], 4.44; in assay [2] it was 6.51.

As for `O=C(NO)c1coc(-c2cccc(-c3ccccc3)c2)n1`, the negative-log IC50 (pIC50) against Histone deacetylase 8 was 5.00; on Histone deacetylase 1 [1] it was 4.72; in assay [2] it was 6.30.

Usually inhibition stands for how much of the control response was suppressed. With `O=C(NO)c1noc(-c2ccc(-c3ccccc3)cc2)n1`, the pIC50 is 4.83 on Histone deacetylase 1 [1] and 5.88 in assay [2]. Further, the inhibition in assay [4] was 62%.

Regarding `O=C(NO)c1coc(-c2ccc(Cl)cc2)n1`, the negative-log IC50 (pIC50) against Histone deacetylase 8 was 4.51; against Histone deacetylase 1 [1] it was 4.71; in assay [2] it was 7.09.

On to `COc1ccc(-c2nc(C(=O)NO)co2)cc1`, for which the pIC50 at Histone deacetylase 8 was 4.29; against Histone deacetylase 1 [1], 4.48; in assay [2], 6.71. The GI50 in assay [3] (Homo sapiens, HL-60, 72 h) was found to be 29.2 µM.

`O=C(NO)c1csc(C(c2ccccc2)c2ccccc2)n1`: the pIC50 was 4.89 at Histone deacetylase 8, 4.32 against Histone deacetylase 1 [1] and 5.43 in assay [2].

For the compound `O=C(NO)c1coc(-c2ccccc2)n1`, the values for the pIC50 (at Histone deacetylase 8; against Histone deacetylase 1 [1]; in assay [2]) were 4.38, 4.52 and 6.57, respectively. This compound also showed a GI50 in assay [3] (Homo sapiens, HL-60, 72 h) of 44.1 µM.

On to `COc1ccc2cc(-c3nc(C(=O)NO)co3)ccc2c1`, for which the pIC50 against Histone deacetylase 8 is 4.54; against Histone deacetylase 1 [1], 4.65; in assay [2] it was 6.74.

Regarding `Cc1ccc(-c2nc(C(=O)NO)co2)cc1`, the negative logarithm of the IC50 (pIC50) on Histone deacetylase 8 is 4.47; against Histone deacetylase 1 [1] it was 4.40; in assay [2], 6.50.

In the case of `O=C(NO)c1coc(-c2ccccc2Br)n1`, the negative-log IC50 (pIC50) against Histone deacetylase 8 was 4.69; at Histone deacetylase 1 [1] it was 4.65; in assay [2], 5.66.

Regarding `O=C(CCCCCCC(=O)Nc1ccccc1)NO` [VORINOSTAT], growth in assay [3] was halved (GI50) at 0.08 µM.

Regarding `O=C(NO)c1noc(-c2ccccc2)n1`, the figures for the pIC50 (against Histone deacetylase 8; against Histone deacetylase 1 [1]; in assay [2]) were 4.41, 4.60 and 6.95, respectively.

For the compound `O=C(NO)c1csc(-c2cnccn2)n1`, the pIC50 at Histone deacetylase 8 is 4.21; against Histone deacetylase 1 [1], 4.08; in assay [2], 5.05.

Regarding `O=C(NO)c1csc(Cc2ccccc2)n1`, the pIC50 against Histone deacetylase 8 is 4.46; at Histone deacetylase 1 [1] it was 4.08; in assay [2] it was 5.60.

For `O=C(NO)c1coc(-c2ccc3ccccc3c2)n1`, the values for the pIC50 (against Histone deacetylase 8; against Histone deacetylase 1 [1]; in assay [2]) were 4.58, 4.91 and 7.05, respectively. Moreover, in assay [3] (Homo sapiens, HL-60, 72 h), the GI50 came out at 6.3 µM.

On to `O=C(NO)c1noc(-c2ccc(Br)cc2)n1`, for which the pIC50 at Histone deacetylase 8 is 4.70; on Histone deacetylase 1 [1], 4.48; in assay [2] it was 5.56.

For `O=C(NO)c1coc(-c2ccc(Br)cc2)n1`, in assay [3] (Homo sapiens, HL-60, 72 h), the 50% growth inhibitory concentration (GI50) is 10.2 µM.

In the case of `O=C(NO)c1csc(-c2cccnc2)n1`, on Histone deacetylase 1 [5], the inhibition came to 36%. For the same compound, in assay [2], the pIC50 is 6.52.

Take `O=C(NO)c1coc(-c2ccc(-c3ccccc3)cc2)n1`: the results for the pIC50 (on Histone deacetylase 8; at Histone deacetylase 1 [1]; in assay [2]) were 4.56, 4.53 and 7.05, respectively. For the same compound, the 50% growth inhibitory concentration (GI50) in assay [3] (Homo sapiens, HL-60, 72 h) was 5.6 µM.

Take `O=C(NO)c1csc(-c2ccccc2)n1`: the pIC50 is 4.92 at Histone deacetylase 8, 4.99 at Histone deacetylase 1 [1] and 5.72 in assay [2].
